Test results: ChEMBL document CHEMBL1137225, “Synthesis of analogues of Congo red and evaluation of their anti-prion activity” (2004)
pEC50: −log10 of the molar value.

Assays:
Type in all cases: functional
[1] = target: Major prion protein (Mus musculus) (UniProt P04925); assay: Inhibition of PrP-res formation in SMB (Scrapie mouse brain) cells at 10 uM
Procedure, shortened: (§1)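 Persistently scrapie-infected mouse SMB cells in 199 medium with 10% FCS, 5% newborn calf serum, 37 °C, 5% CO2; plated at 50% confluency, attached 24 h, then given fresh medium with compound diluted from 10 mM DMSO stock for 4 days. Lysates digested with proteinase K (80 μg/mL, 1 h, 37 °C); PrP-res detected by DR1 western blot, ECL, densitometry.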

[2] = target: Major prion protein (Mus musculus) (UniProt P04925); assay: Inhibition of PrPC polymerization by PrP-res at 100 uM; set-up: scale not given: the % may be the effect or the level left
Procedure, shortened: (§2)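 Substrate recombinant mouse PrP refolded without metal ions (50 μg), preincubated with compound (100 μM) in 500 μL H2O pH 6.5 for 30 min; seeded with aged Mn2+-refolded mouse PrP (10 μg). Turbidity read at 325 nm (5-mm cuvette) immediately and after 5 min; absorbance increase expressed as percentage of DMSO control.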

[3] = Effective dose required for the inhibition of PrP-res formation in SMB cells; conditions: Mus musculus, read-out: ED50 (the source's name); procedure, shortened: as §1
[4] = (§3) Compound was tested for the inhibition of PrP-res formation in SMB cells at 50 uM; conditions: Mus musculus; procedure, shortened: as §1
[5] = Compound was tested for the inhibition of PrP-res formation in SMB cells at 2 uM; conditions: Mus musculus; procedure, shortened: as §1
SMB = assay: as §3; conditions: Mus musculus; procedure, shortened: as §1
[6] = Effective dose required for the inhibition of PrP-res formation in SMB cells; value ranges from 25-50 nM; conditions: Mus musculus, read-out: ED50 (the source's name); procedure, shortened: as §1
[7] = Compound was tested for the ability to inhibit the polymerization of PrPC by PrP-res at 100 uM; value ranges from 17-50 %; set-up: scale not given: the % may be the effect or the level left; procedure, shortened: as §2

Sequence of Major prion protein (Mus musculus) (P04925 whole entry): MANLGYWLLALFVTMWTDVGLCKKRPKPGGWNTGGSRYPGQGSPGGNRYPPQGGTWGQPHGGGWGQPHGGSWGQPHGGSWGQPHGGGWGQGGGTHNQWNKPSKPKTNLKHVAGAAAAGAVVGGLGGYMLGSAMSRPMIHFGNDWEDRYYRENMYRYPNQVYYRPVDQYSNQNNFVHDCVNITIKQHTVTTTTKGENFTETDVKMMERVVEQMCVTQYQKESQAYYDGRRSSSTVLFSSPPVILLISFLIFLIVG

| Compound | inhibition [1] | Control [2] | further results |
| --- | --- | --- | --- |
| O=C(Nc1ccccc1O)c1ccc(-c2ccc(C(=O)Nc3ccccc3O)cc2)cc1 | Negative | 430% |  |
| COC(=O)c1ccc(OC)c(NC(=O)c2ccc(C(=O)Nc3cc(C(=O)OC)ccc3OC)cc2)c1 | Negative | 70% |  |
| O=[N+]([O-])c1ccc(/N=C/c2ccc(/C=N/c3ccc([N+](=O)[O-])cc3O)cc2)c(O)c1 | Negative | 109% |  |
| COC(=O)c1cc(NC(=O)c2ccc(C(=O)Nc3cc(C(=O)OC)cc(C(=O)OC)c3)cc2)cc(C(=O)OC)c1 | Positive | 147% | pEC50 [3]: 6.60 |
| COc1cc(NC(=O)c2ccc(-c3ccc(C(=O)Nc4ccc(C(=O)O)c(OC)c4)cc3)cc2)ccc1C(=O)O | Negative | 472% |  |
| COc1ccc(C(=O)O)cc1NS(=O)(=O)c1ccc(-c2ccc(S(=O)(=O)Nc3cc(C(=O)O)ccc3OC)cc2)cc1 | Negative | 62% | inhibition at 50 µM [4]: 33% |
| Oc1ccccc1/N=C/c1ccc(/C=N/c2ccccc2O)cc1 | Negative | 85% |  |
| COC(=O)c1ccc(NC(=O)c2ccc(C(=O)Nc3ccc(C(=O)OC)cc3O)cc2)c(O)c1 | Positive | 62% | pEC50 [3]: 5.30 |
| COC(=O)c1cc(NC(=O)c2ccc(-c3ccc(C(=O)Nc4ccc(O)c(C(=O)OC)c4)cc3)cc2)ccc1O | Positive | 249% | pEC50 [3]: 5.30 |
| Oc1ccc(/N=C/c2ccc(/C=N/c3ccc(O)cc3)cc2)cc1 | Negative | 240% |  |
| COC(=O)c1ccc(OC)c(NCc2ccc(CNc3cc(C(=O)OC)ccc3OC)cc2)c1 | Positive | 20% | pEC50 [3]: 6.60 |
| COC(=O)c1ccc(NS(=O)(=O)c2ccc(-c3ccc(S(=O)(=O)Nc4ccc(C(=O)OC)cc4O)cc3)cc2)c(O)c1 | Negative | 30% | inhibition at 50 µM [4]: 77% |
| COC(=O)c1ccc(OC)c(/N=C/c2ccc(-c3ccc(/C=N/c4cc(C(=O)OC)ccc4OC)cc3)cc2)c1 | Negative |  |  |
| O=C(O)c1ccc(C/N=C/c2ccc(/C=N/Cc3ccc(C(=O)O)cc3)cc2)cc1 | Negative | 117% |  |
| COC(=O)c1ccc(NC(=O)c2ccc(C(=O)Nc3ccc(C(=O)OC)cc3)cc2)cc1 | Negative | 100% |  |
| Oc1ccc(/C=C/c2ccc(/C=C/c3ccc(O)cc3)cc2)cc1 |  |  | inhibition at 2 µM [5]: 5% |
| N#Cc1ccc(NC(=O)c2ccc(C(=O)Nc3ccc(C#N)cc3)cc2)cc1 | Negative | 68% |  |
| O=C(O)c1ccc(/N=C/c2ccc(/C=N/c3ccc(C(=O)O)cc3O)cc2)c(O)c1 | Negative | 35% | inhibition (SMB): Negative |
| O=C(O)c1ccc(/N=C/c2ccc(/C=N/c3ccc(C(=O)O)cc3)cc2)cc1 | Negative | 12% |  |
| O=C(O)c1ccc(NS(=O)(=O)c2ccc(-c3ccc(S(=O)(=O)Nc4ccc(C(=O)O)cc4O)cc3)cc2)c(O)c1 | Negative | 12% | inhibition (SMB): Negative |
| O=C(O)c1cc(NC(=O)c2ccc(C(=O)Nc3cc(C(=O)O)cc(C(=O)O)c3)cc2)cc(C(=O)O)c1 | Negative | 1% |  |
| CCOC(=O)c1ccc(/N=C/c2ccc(/C=N/c3ccc(C(=O)OCC)c(O)c3)cc2)cc1O | Negative | 92% |  |
| O=C(Nc1ccc([N+](=O)[O-])cc1O)c1ccc(-c2ccc(C(=O)Nc3ccc([N+](=O)[O-])cc3O)cc2)cc1 | Negative | 160% |  |
| N#Cc1ccc(/N=C/c2ccc(/C=N/c3ccc(C#N)c4ccccc34)cc2)c2ccccc12 | Negative | 148% |  |
| COC(=O)c1ccc(/N=C/c2ccc(/C=N/c3ccc(C(=O)OC)c(O)c3)cc2)cc1O | Negative | 113% |  |
| COC(=O)c1ccc(OC)c(/N=C/c2ccc(/C=N/c3cc(C(=O)OC)ccc3OC)cc2)c1 | Negative | 47% | inhibition (SMB): Negative |
| C(=N\c1ccccc1)/c1ccc(-c2ccc(/C=N/c3ccccc3)cc2)cc1 | Negative | 315% |  |

| Compound | inhibition [1] | Control [2] | further results |
| --- | --- | --- | --- |
| COC(=O)c1ccc(NCc2ccc(CNc3ccc(C(=O)OC)cc3O)cc2)c(O)c1 | Positive | 166% | pEC50 [3]: 7.12 |
| Oc1ccc(/N=C/c2ccc(-c3ccc(/C=N/c4ccc(O)cc4)cc3)cc2)cc1 | Positive | 104% | pEC50 [3]: 6.60 |
| O=C(O)c1ccc(/N=C/c2ccc(-c3ccc(/C=N/c4ccc(C(=O)O)cc4O)cc3)cc2)c(O)c1 | Positive | 62% |  |
| O=C(Nc1ccccc1)c1ccc(C(=O)Nc2ccccc2)cc1 | Negative | 54% |  |
| O=C(O)c1cc(/C=C/c2ccc(/C=C/c3ccc(O)c(C(=O)O)c3)cc2)ccc1O | Negative | 72% | inhibition at 50 µM [4]: 3% |
| O=C(O)c1ccc(NCc2ccc(CNc3ccc(C(=O)O)cc3O)cc2)c(O)c1 | Negative | 79% |  |
| O=C(Oc1ccccc1)c1ccc(NS(=O)(=O)c2ccc(-c3ccc(S(=O)(=O)Nc4ccc(C(=O)Oc5ccccc5)c(O)c4)cc3)cc2)cc1O | Negative | 90% | inhibition (SMB): Negative |
| COC(=O)c1ccc(OC)c(NS(=O)(=O)c2ccc(-c3ccc(S(=O)(=O)Nc4cc(C(=O)OC)ccc4OC)cc3)cc2)c1 | Negative | 77% | inhibition (SMB): Negative |
| O=C(Oc1ccccc1)c1ccc(/N=C/c2ccc(/C=N/c3ccc(C(=O)Oc4ccccc4)c(O)c3)cc2)cc1O | Negative | 113% | inhibition (SMB): Negative |
| Oc1ccccc1/N=C/c1ccc(-c2ccc(/C=N/c3ccccc3O)cc2)cc1 | Negative | 281% |  |
| COc1ccc(C(=O)O)cc1/N=C/c1ccc(/C=N/c2cc(C(=O)O)ccc2OC)cc1 | Negative | 11% |  |
| O=C(O)c1cc(NS(=O)(=O)c2ccc(-c3ccc(S(=O)(=O)Nc4cc(C(=O)O)cc(C(=O)O)c4)cc3)cc2)cc(C(=O)O)c1 | Negative | 2% | inhibition (SMB): Negative |
| COC(=O)c1ccc(NC(=O)c2ccc(-c3ccc(C(=O)Nc4ccc(C(=O)OC)c(OC)c4)cc3)cc2)cc1OC | Positive | 70% | pEC50 [3]: 6.60 |
| O=C(O)c1cc(/N=C/c2ccc(/C=N/c3ccc(O)c(C(=O)O)c3)cc2)ccc1O | Negative | 53% |  |
| Oc1ccccc1NCc1ccc(CNc2ccccc2O)cc1 | Positive | 240% | pEC50 [3]: 5.60 |
| O=C(Nc1ccccc1)c1ccc(-c2ccc(C(=O)Nc3ccccc3)cc2)cc1 | Negative | 171% |  |
| N#Cc1ccc(/N=C/c2ccc(/C=N/c3ccc(C#N)cc3)cc2)cc1 | Positive | 81% | pEC50 [3]: 6.30 |
| COC(=O)c1ccc(/N=C/c2ccc(/C=N/c3ccc(C(=O)OC)cc3O)cc2)c(O)c1 | Negative | 140% | inhibition (SMB): Negative |
| O=C(Nc1ccc([N+](=O)[O-])cc1O)c1ccc(C(=O)Nc2ccc([N+](=O)[O-])cc2O)cc1 | Negative | 15% |  |
| COC(=O)c1ccc(NC(=O)c2ccc(-c3ccc(C(=O)Nc4ccc(C(=O)OC)c(O)c4)cc3)cc2)cc1O | Negative | NR |  |
| COC(=O)c1ccc(NC(=O)c2ccc(-c3ccc(C(=O)Nc4ccc(C(=O)OC)cc4O)cc3)cc2)c(O)c1 | Positive |  | pEC50 [6]: 7.30; Control [7]: 50% |
| Cc1ccc(/N=C/c2ccc(/C=N/c3ccc(C)cc3O)cc2)c(O)c1 | Negative | 230% |  |
| CCOC(=O)c1cc(/N=C/c2ccc(/C=N/c3ccc(O)c(C(=O)OCC)c3)cc2)ccc1O | Negative | 60% |  |
| COC(=O)c1ccc(/N=C/c2ccc(-c3ccc(/C=N/c4ccc(C(=O)OC)cc4O)cc3)cc2)c(O)c1 | Negative | 49% | inhibition at 50 µM [4]: 53% |
| N#Cc1ccc(NC(=O)c2ccc(-c3ccc(C(=O)Nc4ccc(C#N)cc4)cc3)cc2)cc1 | Negative | 196% |  |
| C(=N\c1ccccc1)/c1ccc(/C=N/c2ccccc2)cc1 | Negative |  |  |
| COC(=O)c1cc(/N=C/c2ccc(/C=N/c3ccc(O)c(C(=O)OC)c3)cc2)ccc1O | Negative |  |  |
